Test results as given in ChEMBL document CHEMBL1139254, “Synthesis and in vitro activities of a new antiviral duplex drug linking Zidovudine (AZT) and Foscarnet (PFA) via an octadecylglycerol residue” (Bioorg Med Chem, 2009).

Assays:
Human betaherpesvirus 5 [1] = assay: Antiviral activity against ganciclovir-resistant HCMV3 isolate replication in HFF cells by plaque reduction assay; format: functional, organism-based; conditions: Human betaherpesvirus 5, HFF
Method in brief: (§1)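 Plaque reduction run as a modified, simplified micro-culture, cell-associated immediate-early assay on human foreskin fibroblast monolayers (passage 15–30) in MEM with 10% FCS. Drug was diluted in MEM–10% FCS from a 100 mM PBS stock. IC50 came from Probit analysis. Strain HCMV-3res carries the UL97 C603W mutation. U405 is a clinical isolate from a pediatric stem cell transplant recipient.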

Human alphaherpesvirus 1 [2] = assay: Antiviral activity against acyclovir-resistant HSV1 K143 isolate replication in african green monkey Vero cells by plaque reduction assay; format: functional, organism-based; conditions: Human alphaherpesvirus 1, Vero
Method in brief: (§2)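 HSV-1 was grown and assayed by plaque reduction in Vero cell monolayers in MEM with 10% FCS. Drug was diluted in MEM–10% FCS from a 100 mM PBS stock, and IC50 was read from the plaque counts. KOS-M was derived from KOS by 3 weeks of passage in 13 μM ACV.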

Human betaherpesvirus 5 [3] = assay: Antiviral activity against ganciclovir-sensitive HCMV1 isolate replication in HFF cells by plaque reduction assay; format: functional, organism-based; conditions: Human betaherpesvirus 5, HFF; method in brief: as §1
Human betaherpesvirus 5 [4] = assay: Antiviral activity against ganciclovir-resistant HCMV U405 isolate replication in HFF cells by plaque reduction assay; format: functional, organism-based; conditions: Human betaherpesvirus 5, HFF; method in brief: as §1
[5] = test system: Human immunodeficiency virus 1; assay: Antiviral activity against HIV1 infected in human CEM-SS cells assessed as inhibition of virus-induced cytopathic effect by plaque reduction assay; format: functional, organism-based; conditions: Human immunodeficiency virus 1, CEM-SS
Method in brief: (§3)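 Run at the National Cancer Institute (USA). The assay rests on HIV killing T4 lymphocytes. EC50 is the concentration protecting against virus cytopathic effect, and IC50 is 50% inhibition of cell growth. The therapeutic index is TI50 = IC50/EC50.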

Human alphaherpesvirus 1 [6] = assay: Antiviral activity against acyclovir-resistant HSV1 KOS-M isolate replication in african green monkey Vero cells by plaque reduction assay; format: functional, organism-based; conditions: Human alphaherpesvirus 1, Vero; method in brief: as §2
[7] = Therapeutic index, IC50 for human CEM-SS cells to EC50 for HIV1; format: cell-based; conditions: read-out: Ratio IC50/EC50; method in brief: as §3
Human alphaherpesvirus 1 [8] = assay: Antiviral activity against acyclovir-sensitive HSV1 L177 isolate replication in african green monkey Vero cells by plaque reduction assay; format: functional, organism-based; conditions: Human alphaherpesvirus 1, Vero; method in brief: as §2
CEM-SS = assay: Growth inhibition of human CEM-SS cells; format: cell-based; method in brief: as §3
Human alphaherpesvirus 1 [9] = assay: Antiviral activity against acyclovir-sensitive HSV1 KOS isolate replication in african green monkey Vero cells by plaque reduction assay; format: functional, organism-based; conditions: Human alphaherpesvirus 1, Vero; method in brief: as §2
Human alphaherpesvirus 1 [10] = assay: Antiviral activity against acyclovir-resistant HSV1 L182 isolate replication in african green monkey Vero cells by plaque reduction assay; format: functional, organism-based; conditions: Human alphaherpesvirus 1, Vero; method in brief: as §2
Human alphaherpesvirus 1 [11] = assay: Antiviral activity against acyclovir-sensitive HSV1 K161 isolate replication in african green monkey Vero cells by plaque reduction assay; format: functional, organism-based; conditions: Human alphaherpesvirus 1, Vero; method in brief: as §2

SMILES | IC50 (Human betaherpesvirus 5 [1]) [µM] | IC50 (Human alphaherpesvirus 1 [2]) [µM] | IC50 (Human betaherpesvirus 5 [3]) [µM] | IC50 (Human betaherpesvirus 5 [4]) [µM] | EC50 [5] [µM] | IC50 (Human alphaherpesvirus 1 [6]) [µM] | selectivity ratio [7] | IC50 (Human alphaherpesvirus 1 [8]) [µM] | IC50 (CEM-SS) [µM] | IC50 (Human alphaherpesvirus 1 [9]) [µM] | IC50 (Human alphaherpesvirus 1 [10]) [µM] | IC50 (Human alphaherpesvirus 1 [11]) [µM]
CCCCCCCCCCCCCCCCCCOC[C@H](COP(=O)(O)C(=O)O)OP(=O)(O)OC[C@H]1O[C@@H](n2cc(C)c(=O)[nH]c2=O)C[C@@H]1N=[N+]=[N-] | 1.18 | 4.59 | 2.78 | 4.29 | 0.17 | 3.39 | 454 | 1.92 | 92.7 | 4.02 | 1.87 | 2.27
Nc1nc2c(ncn2COCCO)c(=O)[nH]1 [ACYCLOVIR] | – | 75.1 | – | – | – | 31.2 | – | 0.32 | – | 3.04 | 9.51 | 0.58
O=C(O)P(=O)(O)O [FOSCARNET] | 67.5 | – | – | 400 | – | 112 | – | 64 | – | 125 | 46 | –
Nc1nc2c(ncn2COC(CO)CO)c(=O)[nH]1 [GANCICLOVIR] | 16.4 | – | 3.22 | – | – | – | – | – | – | – | – | –
